Assay results as given in ChEMBL document CHEMBL1649179, “Pharmacokinetics of LB80331 and LB80317 following oral administration of LB80380, a new antiviral agent for chronic hepatitis B (CHB), in healthy adult subjects, CHB patients, and mice” (Antimicrob Agents Chemother, 2009).

Columns and labels:
[1] = tested on: Homo sapiens; assay: Half life in chronic hepatitis B virus infected patient assessed as (1-((2-amino-9H-purin-9-yl)methyl)cyclopropoxy)me at 30 mg, po qd for 4 weeks by LC-MS analysis; type: ADME, organism-based; settings: in vivo, 672 h
Method in brief: (§1)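 CHB patients given LB80380 orally once daily for 4 weeks. Plasma was sampled on day 1 and at steady state (weeks 2–4), predose and 0.5, 1, 2, 3, 4, 6, 8 and 24 h postdose. LB80331 was measured by validated LC-MS/MS (LLOQ 5 ng/ml). Terminal-phase apparent t1/2 came from noncompartmental analysis and was flagged if extrapolated AUC exceeded 20% of AUC0-24.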

[2] = tested on: Homo sapiens; assay: Oral clearance in chronic hepatitis B virus infected patient assessed as (1-((2-amino-9H-purin-9-yl)methyl)cyclopropoxy)me at 30 mg, po qd for 4 weeks by LC-MS analysis; type: ADME, organism-based; settings: in vivo, 672 h
Method in brief: (§2)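 Oral LB80380 was given once daily for 4 weeks to CHB patients. Plasma LB80331 was quantified by validated LC-MS/MS after protein precipitation, with stable-isotope internal standard, at baseline and steady state (weeks 2–4), 0–24 h postdose. Noncompartmental CL/F was calculated as dose (adjusted for LB80380/LB80331 molecular weights) divided by AUC (AUC0-∞ single dose; AUC0-24 steady state).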

[3] = tested on: Liver; assay: Tmax in CD-1 mouse liver assessed as di- and triphosphates of (1-((2-amino-9H-purin-9-yl)methyl)cyclopropoxy)me at 30 mg/kg, po administered as single dose by LC-MS analysis; type: ADME, organism-based; design: dose 30 mg/kg, route oral; settings: in vivo
Method in brief: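 Male CD-1 mice received 30 mg/kg orally in 100% PEG 400. Plasma and snap-frozen liver were taken from 3 mice per time point at 1, 2, 4, 6, 10, 24 and 36 h. Samples were extracted with perchloric acid and neutralized with ammonium bicarbonate. Free LB80331/LB80317 was measured directly by LC-MS/MS; total, including di- and triphosphates, was measured after calf intestinal phosphatase treatment.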

[4] = tested on: Homo sapiens; assay: Tmax in chronic hepatitis B virus infected patient assessed as (1-((2-amino-9H-purin-9-yl)methyl)cyclopropoxy)me at 30 mg, po administered as single dose by LC-MS analysis; type: ADME, organism-based; settings: in vivo
Method in brief: (§3)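 Daily oral LB80380 was given to CHB patients over 4 weeks. Blood was drawn on day 1 and at steady state (weeks 2–4), predose and 0.5–24 h postdose. Plasma LB80331 (LLOQ 5 ng/ml) and LB80317 (LLOQ 10 ng/ml) were measured by LC-MS/MS after protein-precipitation extraction. Tmax was taken by noncompartmental analysis.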

[5] = tested on: Homo sapiens; assay: Tmax in chronic hepatitis B virus infected patient assessed as (1-((2-amino-9H-purin-9-yl)methyl)cyclopropoxy)me at 120 mg, po qd for 4 weeks by LC-MS analysis; type: ADME, organism-based; settings: in vivo, 672 h; method in brief: as §3
[6] = tested on: Homo sapiens; assay: Ratio of AUC (0 to infinity) in high fat diet fed healthy human to AUC (0 to infinity) in fasted healthy human assessed as (1-((2-amino-9H-purin-9-yl)methyl)cyclopropoxy)me at 60 mg, po administered as single dose by LC-MS analysis; settings: in vivo
[7] = tested on: Homo sapiens; assay: Cmax in chronic hepatitis B virus infected patient assessed as (1-((2-amino-9H-purin-9-yl)methyl)cyclopropoxy)me at 120 mg, po administered as single dose by LC-MS analysis; type: ADME, organism-based; design: dose 120 mg, route oral; settings: in vivo
Method in brief: (§4)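 CHB patients (HBsAg/HBeAg positive), six per dose cohort, given a first oral dose on day 1. Plasma sampled at baseline. Analysis by validated LC-MS/MS after protein precipitation with a stable-isotope internal standard; LLOQ 5 ng/ml for LB80331. Noncompartmental analysis gives Cmax and AUC0-∞.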

[8] = tested on: Homo sapiens; assay: Half life in chronic hepatitis B virus infected patient assessed as (1-((2-amino-9H-purin-9-yl)methyl)cyclopropoxy)me at 120 mg, po administered as single dose by LC-MS analysis; type: ADME, organism-based; settings: in vivo; method in brief: as §1
[9] = tested on: Homo sapiens; assay: Cmax in chronic hepatitis B virus infected patient assessed as (1-((2-amino-9H-purin-9-yl)methyl)cyclopropoxy)me at 240 mg, po administered as single dose by LC-MS analysis; type: ADME, organism-based; design: dose 240 mg, route oral; settings: in vivo; method in brief: as §4
[10] = tested on: Homo sapiens; assay: Oral clearance in chronic hepatitis B virus infected patient assessed as (1-((2-amino-9H-purin-9-yl)methyl)cyclopropoxy)me at 60 mg, po qd for 4 weeks by LC-MS analysis; type: ADME, organism-based; settings: in vivo, 672 h; method in brief: as §2
[11] = tested on: Homo sapiens; assay: AUC (0 to infinity) in chronic hepatitis B virus infected patient assessed as (1-((2-amino-9H-purin-9-yl)methyl)cyclopropoxy)me at 240 mg, po administered as single dose by LC-MS analysis; type: ADME, organism-based, Plasma; design: dose 240 mg, route oral, time infinity; settings: in vivo; method in brief: as §4
[12] = tested on: Homo sapiens; assay: Oral clearance in chronic hepatitis B virus infected patient assessed as (1-((2-amino-9H-purin-9-yl)methyl)cyclopropoxy)me at 240 mg, po qd for 4 weeks by LC-MS analysis; type: ADME, organism-based; settings: in vivo, 672 h; method in brief: as §2
[13] = tested on: Plasma; assay: Half life in CD-1 mouse plasma assessed as (1-((2-amino-9H-purin-9-yl)methyl)cyclopropoxy)me at 30 mg/kg, po administered as single dose by LC-MS analysis; type: ADME, organism-based; design: dose 30 mg/kg, route oral; settings: in vivo
Method in brief: (§5)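 Male CD-1 mice given a single oral dose in 100% PEG 400. Samples extracted with perchloric acid and neutralized with ammonium bicarbonate. One aliquot assayed for the free analyte; the other treated with calf intestinal phosphatase to give the total including di-/triphosphates. Analysis by LC-MS/MS.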

[14] = tested on: Homo sapiens; assay: AUC (0 to infinity) in chronic hepatitis B virus infected patient assessed as (1-((2-amino-9H-purin-9-yl)methyl)cyclopropoxy)me at 30 mg, po administered as single dose by LC-MS analysis; type: ADME, organism-based, Plasma; design: dose 30 mg, time infinity, route oral; settings: in vivo; method in brief: as §4
[15] = tested on: Homo sapiens; assay: Cmax in fasted healthy human assessed as (1-((2-amino-9H-purin-9-yl)methyl)cyclopropoxy)me at 60 mg, po administered as single dose by LC-MS analysis; type: ADME, organism-based; design: dose 60 mg, route oral; settings: in vivo
Method in brief: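 Healthy subjects given a single oral dose after an overnight fast or after a high-fat breakfast. Plasma LB80331 measured by validated LC-MS/MS (LLOQ 5 ng/ml) after protein precipitation. Cmax by noncompartmental analysis.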

[16] = tested on: Liver; assay: Half life in CD-1 mouse liver assessed as (1-((2-amino-9H-purin-9-yl)methyl)cyclopropoxy)me at 30 mg/kg, po administered as single dose by LC-MS analysis; type: ADME, organism-based; design: dose 30 mg/kg, route oral; settings: in vivo; method in brief: as §5
[17] = tested on: Homo sapiens; assay: AUC (0 to infinity) in chronic hepatitis B virus infected patient assessed as (1-((2-amino-9H-purin-9-yl)methyl)cyclopropoxy)me at 60 mg, po administered as single dose by LC-MS analysis; type: ADME, organism-based, Plasma; design: dose 60 mg, time infinity, route oral; settings: in vivo; method in brief: as §4
[18] = tested on: Homo sapiens; assay: Tmax in high fat diet fed healthy human assessed as (1-((2-amino-9H-purin-9-yl)methyl)cyclopropoxy)me assessed as (1-((2-amino-9H-purin-9-yl)methyl)cyclopropoxy)me at 60 mg, po administered as single dose by LC-MS analysis; type: ADME, organism-based; settings: in vivo
Method in brief: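 Healthy subjects received a single oral 60-mg dose after a high-fat breakfast or after an overnight fast. Plasma LB80331 was assayed by validated LC-MS/MS (LLOQ 5 ng/ml; intra- and interassay precision and accuracy <10%). Tmax was obtained by noncompartmental analysis.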

[19] = tested on: Liver; assay: AUC (0 to 36 hrs) in CD-1 mouse liver assessed as di- and triphosphates of (1-((2-amino-9H-purin-9-yl)methyl)cyclopropoxy)me at 30 mg/kg, po administered as single dose by LC-MS analysis; type: ADME, organism-based; design: time < 36 hr, dose 30 mg/kg, route oral; settings: in vivo; method in brief: as §5
[20] = tested on: Liver; assay: Cmax in CD-1 mouse liver assessed as di- and triphosphates of (1-((2-amino-9H-purin-9-yl)methyl)cyclopropoxy)me at 30 mg/kg, po administered as single dose by LC-MS analysis; type: ADME, organism-based; design: dose 30 mg/kg, route oral; settings: in vivo; method in brief: as §5

- t1/2 [1]: 2.5 h
- CL/F [2]: 289 mL/min
- Tmax [3]: 1 h
- Tmax [4]: 1.5 h
- Tmax [5]: 1 h
- Ratio AUC [6]: 1.1
- Cmax [7]: 805 ng/mL
- t1/2 [8]: 3 h
- Cmax [9]: 1076 ng/mL
- CL/F [10]: 273 mL/min
- AUC [11]: 6302 ng·h/mL
- CL/F [12]: 416 mL/min
- t1/2 [13]: 2 h
- AUC [14]: 1069 ng·h/mL
- Cmax [15]: 286 ng/mL
- t1/2 [16]: 2.8 h
- AUC [17]: 2344 ng·h/mL
- Tmax [18]: 4 h
- AUC [19]: 64 µM·h
- Cmax [20]: 17 µM
SMILES: Nc1ncc2ncn(CC3(OCP(=O)(O)O)CC3)c2n1 [BESIFOVIR]
